Laboratory results: ChEMBL document CHEMBL3271969, “2-pyridylimidazoles as inhibitors of xanthine oxidase” (J Med Chem, 1977)

Tests used:
[1] = Dissociation constant, apparent pKa of the compound; type: physicochemical
[2] = molecular target: T1, Xanthine dehydrogenase/oxidase (Bos taurus, UniProt P80457); experiment: Inhibition of bovine xanthine oxidase at 2 X 10^-5 M; details: cattle; for inhibition (INH): 20 µM
How it was run: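 Bovine xanthine oxidase, diluted 1:300 to give ΔOD292 of 0.09–0.12 per min, starts the reaction in 0.05 M phosphate buffer pH 7.5 with hypoxanthine at 3×10^-5 M plus inhibitor.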

[3] = molecular target: T1, Xanthine dehydrogenase/oxidase; experiment: Inhibition of bovine xanthine oxidase; details: read-out: I50
[4] = Association constant, apparent pKa of the compound; type: physicochemical

T1 sequence (P80457 whole entry): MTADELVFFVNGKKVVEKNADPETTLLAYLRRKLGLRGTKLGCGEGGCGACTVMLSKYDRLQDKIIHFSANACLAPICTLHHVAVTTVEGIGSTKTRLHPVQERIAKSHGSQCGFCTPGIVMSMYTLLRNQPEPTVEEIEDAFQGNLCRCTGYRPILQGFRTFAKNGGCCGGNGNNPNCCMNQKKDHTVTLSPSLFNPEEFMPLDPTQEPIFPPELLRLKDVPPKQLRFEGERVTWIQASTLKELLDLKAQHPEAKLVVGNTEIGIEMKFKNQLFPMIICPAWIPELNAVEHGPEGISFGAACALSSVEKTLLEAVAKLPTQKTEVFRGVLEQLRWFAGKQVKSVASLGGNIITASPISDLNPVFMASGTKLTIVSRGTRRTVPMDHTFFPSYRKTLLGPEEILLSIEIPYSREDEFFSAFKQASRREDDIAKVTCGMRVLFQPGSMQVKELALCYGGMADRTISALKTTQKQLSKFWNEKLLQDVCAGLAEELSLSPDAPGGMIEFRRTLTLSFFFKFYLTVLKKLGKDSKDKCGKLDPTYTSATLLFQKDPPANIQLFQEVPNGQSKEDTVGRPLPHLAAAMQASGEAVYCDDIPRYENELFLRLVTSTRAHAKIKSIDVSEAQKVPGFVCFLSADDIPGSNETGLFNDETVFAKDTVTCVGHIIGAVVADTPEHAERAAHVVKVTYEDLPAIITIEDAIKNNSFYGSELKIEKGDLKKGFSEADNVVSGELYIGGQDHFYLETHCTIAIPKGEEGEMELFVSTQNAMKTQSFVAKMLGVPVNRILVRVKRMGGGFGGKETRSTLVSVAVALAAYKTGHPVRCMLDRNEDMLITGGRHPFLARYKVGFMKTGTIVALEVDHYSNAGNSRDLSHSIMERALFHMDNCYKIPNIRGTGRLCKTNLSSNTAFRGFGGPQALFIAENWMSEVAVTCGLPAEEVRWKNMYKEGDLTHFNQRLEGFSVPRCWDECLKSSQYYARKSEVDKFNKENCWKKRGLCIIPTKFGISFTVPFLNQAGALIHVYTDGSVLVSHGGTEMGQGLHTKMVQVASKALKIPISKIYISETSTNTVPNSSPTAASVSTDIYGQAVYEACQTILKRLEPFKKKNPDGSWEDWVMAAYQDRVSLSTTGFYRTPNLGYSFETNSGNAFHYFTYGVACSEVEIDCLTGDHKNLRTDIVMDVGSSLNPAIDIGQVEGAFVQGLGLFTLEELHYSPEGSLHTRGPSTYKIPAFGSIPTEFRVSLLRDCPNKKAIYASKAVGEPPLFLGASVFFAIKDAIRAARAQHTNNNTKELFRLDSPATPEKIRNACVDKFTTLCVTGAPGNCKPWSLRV

Row | Compound | inhibition (INH) [2] | IC50 [3] [µM] | other results
1 | O=[N+]([O-])c1c[nH]cn1 | Not Active |  | pKa [1]: 9
2 | FC(F)(F)c1cnc(-c2cccnc2)[nH]1 |  | 40 | pKa [1]: 10.2; pKa [4]: 3.5
3 | c1cc(-c2ncc[nH]2)ccn1 | Not Active |  | 
4 | c1cncc(-c2ncc[nH]2)c1 | Not Active |  | 
5 | O=[N+]([O-])c1cnc(-c2ccncc2)[nH]1 |  | 0.35 | 
6 | O=[N+]([O-])c1cnc(-c2cccnc2)[nH]1 |  | 1.3 | 
7 | Cc1cnc(-c2ccncc2)[nH]1 | Not Active |  | 
8 | Cc1cnc(-c2cccnc2)[nH]1 | Not Active |  | 
9 | O=C(O)c1cnc(-c2ccncc2)[nH]1 |  |  | inhibition at 20 µM [2]: 34%
10 | COC(=O)c1cnc(-c2ccncc2)[nH]1 |  |  | inhibition at 20 µM [2]: 10%
11 | N#Cc1cnc(-c2ccncc2)[nH]1 |  | 5.6 | 
12 | O=C(O)c1nc(-c2ccncc2)[nH]c1C(=O)O |  | 5.8 | 
13 | O=C(O)c1nc(-c2cccnc2)[nH]c1C(=O)O |  | 1 | 
14 | COC(=O)c1nc(-c2ccncc2)[nH]c1C(=O)OC | Not Active |  | pKa [1]: 7.15; pKa [4]: 3.98
15 | COC(=O)c1nc(-c2cccnc2)[nH]c1C(=O)OC | Not Active |  | 
16 | NC(=O)c1nc(-c2ccncc2)[nH]c1C(N)=O |  |  | inhibition at 20 µM [2]: 14%

Row | Compound | inhibition (INH) [2] | IC50 [3] [µM] | other results
17 | NC(=O)c1nc(-c2cccnc2)[nH]c1C(N)=O | Not Active |  | 
18 | N#Cc1nc(-c2ccncc2)[nH]c1C#N |  | 0.02 | 
19 | N#Cc1nc(-c2cccnc2)[nH]c1C#N |  | 35 | 
20 | N#Cc1nc(-c2ccncc2)[nH]c1C(N)=O |  | 0.5 | 
21 | Clc1nc(-c2cccnc2)[nH]c1Cl |  |  | inhibition at 20 µM [2]: 29%
22 | Brc1nc(-c2cccnc2)[nH]c1Br |  | 20 | 
23 | FC(F)(F)c1cnc(-c2ccncc2)[nH]1 |  | 2 | pKa [1]: 9.73; pKa [4]: 3.76
24 | Clc1ccc2[nH]c(-c3ccncc3)nc2c1 |  |  | pKa [1]: 10; pKa [4]: 3.5
25 | Clc1cc2nc(-c3ccncc3)[nH]c2cc1Cl |  | 15 | pKa [1]: 9.33; pKa [4]: 3
26 | c1cnc2[nH]c(-c3ccncc3)nc2c1 | Not Active |  | 
27 | c1cncc(-c2nc3cccnc3[nH]2)c1 | Not Active |  | 
28 | c1cc(-c2nc3cnccc3[nH]2)ccn1 |  | 13 | 
29 | c1cncc(-c2nc3cnccc3[nH]2)c1 |  |  | inhibition at 20 µM [2]: 23%
30 | c1ccc2[nH]c(-c3ccncc3)nc2c1 | Not Active |  | pKa [1]: 10.9; pKa [4]: 3.85
31 | Clc1ccc2nc(-c3cccnc3)[nH]c2c1 | Not Active |  | 
